Bioassay records as filed in PubChem.
5HT1E ag – activates the human 5-HT1E serotonin receptor. P28566. CHO 5-HT1E Ga15 NFAT-bla reporter, FRET; 0% DMSO wells, 100% control agonist wells. activation, % at 6 µM. 65,000 tested, 0.69% active;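 active = activation above a set limit, the screen-wide mean activation plus 3 SD, cut at about 8.5% in these data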
5HT1E antag – blocks the human 5-HT1E serotonin receptor. inhibition, % at 6 µM. P28566. AID 571. 65,000 tested, 0.99% active. CHO 5-HT1E Ga15 NFAT-bla reporter, FRET, antagonist;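 active = inhibition above a set limit, the mean inhibition across every tested compound plus 3 SD, cut at about 29% in these data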;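 also: signal is the 460 over 535 nm emission ratio of beta-lactamase substrate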
S1P1 ag-PAM – agonists and agonism potentiators of human S1P1 receptor; P21453; S1P1 CRE-bla cells, forskolin, beta-lactamase FRET, potentiator mode; S1P1 agonist co-added at EC20, 2 nM; 100% = saturating reference agonist, 0% = basal; activation, % at 9.5 µM; AID 449; 56,000 tested, 0.57% active;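 active = activation above a cutoff set at the mean activation of all tested compounds plus 3 SD, cut at about 54% in these data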;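 also: forskolin at 4 µM as EC80 and the EC20 agonist is SEW2871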
S1P3 agonist – S1P3 (human) receptor agonism; 60,000 tested, 0.1% active; AID 373; activation, % at 4.5 µM; Q99500; S1P3 NFAT-BLA reporter cells, FRET ratio; relative to 1 µM S1P, basal subtracted;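 active = activation above the screen-wide mean plus 3 SD, cut at about 4.5% in these data, passing the limit was not always enough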
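Assay system: CHO cells stably expressing human S1P3, Gα16 and NFAT-β-lactamase reporter. Timing: overnight plating, 4 h compound 37 °C, 2 h substrate RT. Signal: β-lactamase FRET emission ratio 460/535 nm. Measure: percent activation versus median 1 µM S1P response, basal-subtracted, per plate. Repeats: primary screen single test, confirmation screen in triplicate.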
HTR1A agonist – activates the human 5-HT1a serotonin receptor; CHO 5-HT1a Ga15 NFAT-bla reporter, FRET ratio; 0% basal, 100% maximal reference agonist; activation, % at 10 µM; P08908; 65,000 tested, 0.56% active; AID 567;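 active = activation above the screen-wide mean activation plus 3 SD, cut at about 19% in these data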
Target sequence (P08908 whole entry, looked up): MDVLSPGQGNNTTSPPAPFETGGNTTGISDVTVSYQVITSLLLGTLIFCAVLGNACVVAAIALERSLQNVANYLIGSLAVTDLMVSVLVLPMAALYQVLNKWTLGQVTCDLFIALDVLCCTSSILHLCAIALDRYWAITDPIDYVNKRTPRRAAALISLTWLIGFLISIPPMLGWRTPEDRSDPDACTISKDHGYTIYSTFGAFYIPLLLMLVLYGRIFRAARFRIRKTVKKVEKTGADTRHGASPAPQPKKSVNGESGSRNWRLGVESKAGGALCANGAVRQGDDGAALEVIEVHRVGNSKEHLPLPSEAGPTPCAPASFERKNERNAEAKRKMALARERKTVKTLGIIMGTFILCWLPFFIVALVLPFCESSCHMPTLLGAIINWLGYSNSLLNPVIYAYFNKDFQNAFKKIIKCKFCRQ
5HT1a antag – antagonists of human 5-HT1a serotonin receptor. P08908. CHO 5-HT1a Ga15 NFAT-bla reporter, antagonist mode. inhibition, % at 10 µM. 62,000 tested, 0.68% active. AID 612;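 active = inhibition above the mean of all tested compounds plus 3 SD, cut at about 43% in these data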;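 also: receptor stimulated by 5-CT agonist at 100 nM near EC80; beta-lactamase reporter measured by ratiometric fluorescence of a cleavable substrate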
A number is an active result; 0 = inactive; - = no result shown. Compounds with a hit are over-represented: about 3% of the library has one in this group of screens.

SMILES	5HT1E ag	5HT1E antag	S1P1 ag-PAM	S1P3 agonist	HTR1A agonist	5HT1a antag
COc1ccc(Oc2ccc(S(=O)(=O)N3CCCCC3)cc2S(=O)(=O)N2CCCCC2)cc1	0	0	-	-	0	0
CC(=O)C1=C(C)Nc2ncnn2C1c1ccc(Cl)cc1 (configuration not stated)	0	0	-	0	0	0
c1coc(CNC2CCCCCCC2)c1	0	0	0	0	42	0
Fc1ccccc1N1CCN(C(c2cccs2)c2nnnn2CCc2ccccc2)CC1 (configuration not stated)	0	0	0	0	0	57
c1ccc(CNc2ncnc3c2cnn3-c2ccccc2)cc1	0	28.7	0	0	0	0
O=C(CN1CCN(Cc2ccccc2)CC1)c1ccc(Br)cc1	0	0	0	0	22.4	0
N#CCCN(C(=O)CN1C(=O)NC2(CCCC2)C1=O)c1ccccc1F	0	0	-	-	82.1	0
Cc1cc(=O)oc2cc(OCC(O)CN3CCc4ccccc4C3)ccc12 (configuration not stated)	0	0	0	0	0	0
Nc1c(C(=O)OCC2CCCO2)c2nc3ccccc3nc2n1C1CCCC1 (configuration not stated)	0	0	0	0	0	0
O=C(NCC1CCCO1)c1ccc(S(=O)(=O)N2CCCCC2)cc1 (configuration not stated)	0	0	0	0	0	0
O=C1c2oc3ccc(F)cc3c(=O)c2C(c2cccc(O)c2)N1CCCN1CCOCC1 (configuration not stated)	30	0	0	0	0	0
O=C(O)c1cc2ccccc2n1-c1ccccc1	0	0	0	0	0	0
O=C1CC(NCc2ccc3c(c2)OCO3)C(=O)N1Cc1ccc2c(c1)OCO2 (configuration not stated)	0	0	0	0	0	-
COc1ccc(-c2nn(C)c(=O)c3ccccc23)cc1NC(=O)Cn1nc(C)c2ccccc2c1=O	0	37.6	0	0	0	0
OC(CN1CCN(c2cccc(C(F)(F)F)c2)CC1)c1c[nH]c2ccccc12 (configuration not stated)	0	0	0	0	54.7	0
Cn1c(=O)c(NCCO)c2c3c(cccc31)C(=O)c1ccccc1-2	0	0	-	-	0	0
COC(=O)c1sccc1NC(=O)c1ccoc1C	0	0	0	0	0	0
COCC(=O)Nc1cccc(Br)c1	0	0	-	0	20	0
COc1ccccc1N/C(N)=N/c1nc(CSc2ccc(C)cc2)cc(=O)[nH]1	0	0	58.8	0	0	0
CC(C)/C=C1\CCCCC1N(C)C(=O)NC(C)C (configuration not stated)	0	0	0	0	0	0
CC1Cc2ccccc2N1C(=O)C1CCCN(S(=O)(=O)c2cccc3nsnc23)C1 (configuration not stated)	0	0	0	0	0	0
Oc1c(CN2CCc3ccccc3C2)cc(Cl)c2cccnc12	0	0	0	0	30	0
CCOc1ccc(S(=O)(=O)Nc2ccc(Cl)cn2)c(C)c1C	0	0	0	0	0	0
CCCc1cc(=O)[nH]c(Nc2ccc(N3CCCCC3)cc2)n1	0	0	0	0	0	0
c1ccc2[nH]c(CSc3nnc(-c4ccncc4)o3)nc2c1	0	0	0	0	0	0
SMILES	5HT1E ag	5HT1E antag	S1P1 ag-PAM	S1P3 agonist	HTR1A agonist	5HT1a antag
Cc1c(C(=O)N2CCCc3ccccc32)oc2ccc(S(=O)(=O)N3CCOCC3)cc12	0	0	0	0	0	0
CCOC(=O)c1c(NC(=O)CSc2nc3cccnc3n2C)sc(C(C)=O)c1C	0	43	0	0	0	0
O=C(Cn1c(NCCCO)nc2ccccc21)c1ccco1	0	0	0	0	0	0
Cc1cccc(-n2cnc3cc(C(=O)N4CCCCC4)ccc32)c1	0	0	-	-	45	0
COCCn1c(=O)[nH]c2cc(C(=O)NCCN3CCN(c4cccc(Cl)c4)CC3)ccc2c1=O	0	0	-	-	28	0
C=CCc1cccc2cc(C(=O)NCc3cccnc3)c(=O)oc12	0	0	0	0	0	0
COc1ccccc1-c1nnc(Nc2nc3c(OC)cccc3s2)o1	0	52.9	0	0	0	51.1
N=c1n(Cc2ccccc2)c2ccccc2n1CC(O)c1ccco1 (configuration not stated)	0	0	0	0	0	0
Oc1c(I)cc(Cl)c2cccnc12	0	0	0	0	0	-
COc1cccc(CNC(=O)C2CCN(S(=O)(=O)N3CCCC3)CC2)c1	0	0	0	0	0	0
Fc1ccc(CNc2ncnc3c2cnn3-c2ccccc2)cc1	0	0	0	0	0	0
COc1ccc(-c2nc(-c3cccs3)c(-c3cccs3)[nH]2)cc1O	0	0	0	0	0	0
COc1ccc(-c2ccc(SCC(=O)N3CCOCC3)nn2)cc1OC	0	0	0	0	0	0
Cc1c(O)c(CN2CCCCC2)cc2c3c(c(=O)oc12)CCC3	0	0	0	0	0	-
Cc1cccc(-n2ncc3c(NCc4ccco4)ncnc32)c1	0	33.4	0	0	0	-
O=S(=O)(c1ccccc1)N1CCN(C2CCCCCCC2)CC1	32.8	0	-	0	0	0
COC(=O)c1ccc(-n2c(C)cc(/C=N/n3cnnc3)c2C)cc1	19	0	0	0	0	0
COc1ccc(-c2noc(CCC(=O)N3CCN(c4cc(C)ccc4C)CC3)n2)cc1	0	0	-	-	0	0
CCCc1ccc(OCc2ccc(C(=O)N3CCN(c4ccccn4)CC3)o2)c(OC)c1	0	0	0	0	0	0
N#Cc1nc(COc2ccc(F)cc2)oc1N1CCCC1	0	0	-	-	0	0
COc1ccccc1Oc1ccc2c(c1)C(=O)N(c1cccc(O)c1)C2=O	0	0	94	0	0	0
c1ccc(Cn2nnc3c(N4CCN(Cc5ccc6c(c5)OCO6)CC4)ncnc32)cc1	0	0	0	0	0	0
COc1ccccc1C(=O)NC(=Nc1nc2ccccc2o1)NC(=O)c1ccccc1OC	0	41	0	0	0	-
Nc1nnnn1/N=C/C(Br)=C/c1ccccc1	0	48	0	0	0	85
CCn1c(CNC(=O)c2ccco2)nnc1SCC(=O)Nc1cc(C(F)(F)F)ccc1Cl	0	0	0	0	54	0
SMILES	5HT1E ag	5HT1E antag	S1P1 ag-PAM	S1P3 agonist	HTR1A agonist	5HT1a antag
CC(=O)NC1C(=O)N(CCc2ccccc2)c2ccccc21 (configuration not stated)	14	0	0	0	0	0
CCCCn1nc(C(=O)O)ccc1=O	0	0	0	0	0	0
Cc1ccc2c(CSc3nc4ccccc4c(=O)n3CCCO)cc(=O)oc2c1	0	33	0	0	0	0
Cc1cc(C(=O)NCCN2CCN(c3cccc(Cl)c3)CC2)n(-c2ccccc2)n1	0	0	0	0	31	0
CCC(CC)C(=O)Nc1cc(=O)n(C)c(=O)n1C	0	0	0	0	36	0
O=C(COC(=O)c1ccco1)Nc1cccc(Br)c1	0	0	-	-	0	0
Clc1ccccc1OCCCCN1CCCC1	15	0	0	0	0	0
Cn1c(C(=O)NCCCN2CCN(c3ccc(F)cc3)CC2)cc2c(=O)n(C)c3ccccc3c21	0	0	0	0	0	65
